Values after ≈ are worked out from the molar mass of the structure shown. Active and inactive are the calls of the source. The rule behind the calls is not given here.
Key:
[1] = system: Mycolicibacterium smegmatis; test: Antimycobacterial activity against Mycobacterium smegmatis MC2 155 after 3 days by broth microdilution method; assay type: functional; details: str. MC2 155, 72 h
In short: (§1)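 Growth inhibition of M. smegmatis mc²155 (ATCC700084) or M. tuberculosis H37Rv (ATCC27294) determined by broth microdilution; MIC in µg/mL. Where no exact MIC was reachable, the highest concentration technically testable is reported as a lower bound.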

[2] = system: Mycobacterium tuberculosis; test: Antimycobacterial activity against Mycobacterium tuberculosis H37Rv infected in human monocyte-derived macrophages assessed as reduction of colony forming unit at 1.25 ug/ml after 3 weeks by broth microdilution method in presence of 0.05 ug/ml of isoniazid; assay type: functional, organism-based
In short: (§2)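 Human monocyte-derived macrophages infected with M. tuberculosis H37Rv; each compound added at a concentration giving ≥90% macrophage viability over 3 days of treatment, alone or combined with INH or RIF at a non-antibiotic inhibitory concentration. The read-out was intracellular killing.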

[3] = system: Mycobacterium tuberculosis; test: Antimycobacterial activity against Mycobacterium tuberculosis H37Rv infected in human monocyte-derived macrophages assessed as reduction of colony forming unit at 16 ug/ml after 3 weeks by broth microdilution method; assay type: functional, organism-based; in short: as §2
[4] = system: Mycobacterium tuberculosis; test: Antimycobacterial activity against Mycobacterium tuberculosis H37Rv after 3 days by broth microdilution method; assay type: functional; details: 72 h; in short: as §1
[5] = system: Mycobacterium tuberculosis; test: Antimycobacterial activity against Mycobacterium tuberculosis H37Rv infected in human monocyte-derived macrophages assessed as reduction of colony forming unit at 16 ug/ml after 3 weeks by broth microdilution method in presence of 0.5 ug/ml of rifampin; assay type: functional, organism-based; in short: as §2
[6] = system: Mycolicibacterium smegmatis MC2 155
[7] = system: Mycobacterium tuberculosis; test: Antimycobacterial activity against Mycobacterium tuberculosis H37Rv infected in human monocyte-derived macrophages assessed as reduction of colony forming unit at 0.078 ug/ml after 3 weeks by broth microdilution method; assay type: functional, organism-based; in short: as §2
[8] = system: Mycobacterium tuberculosis; test: Antimycobacterial activity against Mycobacterium tuberculosis H37Rv infected in human monocyte-derived macrophages assessed as reduction of colony forming unit at 1.25 ug/ml after 3 weeks by broth microdilution method; assay type: functional, organism-based; in short: as §2
[9] = system: Mycobacterium tuberculosis; test: Antimycobacterial activity against Mycobacterium tuberculosis H37Rv infected in human monocyte-derived macrophages assessed as reduction of colony forming unit at 16 ug/ml after 3 weeks by broth microdilution method in presence of 0.05 ug/ml of isoniazid; assay type: functional, organism-based; in short: as §2
[10] = system: Mycobacterium tuberculosis; test: Antimycobacterial activity against Mycobacterium tuberculosis H37Rv infected in human monocyte-derived macrophages assessed as reduction of colony forming unit at 40 ug/ml after 3 weeks by broth microdilution method; assay type: functional, organism-based; in short: as §2
[11] = system: Mycobacterium tuberculosis; test: Antimycobacterial activity against Mycobacterium tuberculosis H37Rv infected in human monocyte-derived macrophages assessed as reduction of colony forming unit at 40 ug/ml after 3 weeks by broth microdilution method in presence of 0.5 ug/ml of rifampin; assay type: functional, organism-based; in short: as §2
PBMC = test: Cytotoxicity against human PBMC assessed as cell viability after 3 days by AlamarBlue assay; assay type: cell-based; details: 72 h
[12] = system: Mycobacterium tuberculosis; test: Antimycobacterial activity against Mycobacterium tuberculosis H37Rv infected in human monocyte-derived macrophages assessed as reduction of colony forming unit at 40 ug/ml after 3 weeks by broth microdilution method in presence of 0.05 ug/ml of isoniazid; assay type: functional, organism-based; in short: as §2
[13] = system: Mycobacterium tuberculosis; test: Antimycobacterial activity against Mycobacterium tuberculosis H37Rv infected in human monocyte-derived macrophages assessed as reduction of colony forming unit at 0.078 ug/ml after 3 weeks by broth microdilution method in presence of 0.05 ug/ml of isoniazid; assay type: functional, organism-based; in short: as §2
[14] = system: Mycobacterium tuberculosis; test: Antimycobacterial activity against Mycobacterium tuberculosis H37Rv infected in human monocyte-derived macrophages assessed as reduction of colony forming unit at 1.25 ug/ml after 3 weeks by broth microdilution method in presence of 0.5 ug/ml of rifampin; assay type: functional, organism-based; in short: as §2
[15] = system: Mycobacterium tuberculosis; test: Antimycobacterial activity against Mycobacterium tuberculosis H37Rv infected in human monocyte-derived macrophages assessed as reduction of colony forming unit at 0.078 ug/ml after 3 weeks by broth microdilution method in presence of 0.5 ug/ml of rifampin; assay type: functional, organism-based; in short: as §2
[16] = Ratio of thioridazine IC50 to compound IC50 for human PBMC; assay type: ADME, cell-based; details: PBMC (peripheral blood mononuclear cells), read-out: Ratio IC50

CN1CCCCC1CCn1cnc2ccccc21 (racemic)
MIC [1]: > 256 µg/mL
Activity [2]: Active
Activity [3]: Active
MIC [4]: > 256 µg/mL
Activity [5]: Active
RFU [6]: 15.3
Activity [7]: Active
Activity [8]: Active
Activity [9]: Active
Activity [10]: Active
Activity [11]: Active
IC50 (PBMC): 702 µM
Activity [12]: Active
Activity [13]: Active
Activity [14]: Active
Activity [15]: Active

c1ccc2c(c1)c1ccccc1n2CCN1CCCCC1
MIC [1]: > 256 µg/mL
RFU [6]: 0.08

COc1ccc(N(CCC2CCCCN2C)C(C)C)cc1OC (racemic)
MIC [1]: > 256 µg/mL
Activity [2]: Active
Activity [3]: Active
MIC [4]: > 256 µg/mL
Activity [5]: Active
RFU [6]: 1.17
Activity [7]: Active
Activity [8]: Active
Activity [9]: Active
Activity [10]: Active
Activity [11]: Active
IC50 (PBMC): 265 µM
Activity [12]: Active
Activity [13]: Active
Activity [14]: Active
Activity [15]: Active

CN1CCCCC1CCN1CCCC1 (racemic)
MIC [1]: > 256 µg/mL
RFU [6]: 0.39

COc1ccc(CCN(C)CCCC(C#N)(c2ccc(OC)c(OC)c2)C(C)C)cc1OC (configuration not stated) [VERAPAMIL]
MIC [1]: 800 µg/mL (≈ 1760 µM)
MIC [4]: 512 µg/mL (≈ 1130 µM)
IC50 (PBMC): 117 µM

CSc1ccc2c(c1)N(CCC1CCCCN1C)c1ccccc1S2 (configuration not stated) [THIORIDAZINE]
MIC [1]: 30 µg/mL (≈ 81 µM)
MIC [4]: 15 µg/mL (≈ 40.5 µM)
RFU [6]: 0.82
IC50 (PBMC): 13.8 µM

CN1CCCCC1CCN(c1ccccc1)c1ccccc1 (racemic)
MIC [1]: > 64 µg/mL
RFU [6]: 0.61

COc1ccc(N(CCC2CCCCN2C)c2ccccc2)cc1OC (racemic)
MIC [1]: 256 µg/mL (≈ 722 µM)
RFU [6]: 0.76

Cc1c(Cc2ccccc2)c(=O)n2c3ccccc3n(CCC3CCCCN3C)c2c1C#N (racemic)
MIC [1]: > 64 µg/mL
RFU [6]: 0.66

CN1CCCCC1CCn1c2ccccc2c(=O)c2ccccc21 (configuration not stated)
MIC [1]: 64 µg/mL (≈ 200 µM)
RFU [6]: 0.94
IC50 (PBMC): 2.37 µM

c1ccc(CCn2c3ccccc3c3ccccc32)nc1
MIC [1]: > 64 µg/mL
RFU [6]: -0.17

CN1CCCCC1CCn1ccc2ccc(Br)cc21 (racemic)
MIC [1]: 64 µg/mL (≈ 199 µM)
Activity [2]: Active
Activity [3]: Active
selectivity ratio [16]: 2
MIC [4]: > 256 µg/mL
Activity [5]: Active
RFU [6]: 0.81
Activity [7]: Active
Activity [8]: Active
Activity [9]: Active
Activity [10]: Active
Activity [11]: Active
IC50 (PBMC): 32.5 µM
Activity [12]: Active
Activity [13]: Active
Activity [14]: Active
Activity [15]: Active

COc1ccc(C(C#N)(CCC2CCCCN2C)C(C)C)cc1OC (mixture of isomers)
MIC [1]: > 256 µg/mL
RFU [6]: 0.72

CN1CCCCC1CCn1c(C(=O)NC23CC4CC(CC(C4)C2)C3)cc2cc(Cl)ccc21 (mixture of isomers)
MIC [1]: > 256 µg/mL
RFU [6]: 0.17

CN1CCCCC1CCn1c2ccccc2c2ccccc21 (racemic)
MIC [1]: 256 µg/mL (≈ 875 µM)
Activity [2]: Active
Activity [3]: Active
selectivity ratio [16]: 2
MIC [4]: 128 µg/mL (≈ 438 µM)
Activity [5]: Active
RFU [6]: 0.95
Activity [7]: Active
Activity [8]: Active
Activity [9]: Active
Activity [10]: Active
Activity [11]: Active
IC50 (PBMC): 30 µM
Activity [12]: Active
Activity [13]: Active
Activity [14]: Active
Activity [15]: Active

From ChEMBL document CHEMBL3593164, “Rational Design and Synthesis of Thioridazine Analogues as Enhancers of the Antituberculosis Therapy” (J Med Chem, 2015)
